Data as given in ChEMBL document CHEMBL4354828, “Discovery of Taniborbactam (VNRX-5133): A Broad-Spectrum Serine- and Metallo-β-lactamase Inhibitor for Carbapenem-Resistant Bacterial Infections” (J Med Chem, 2020).
pIC50: −log10 of the molar value. ≈ marks a conversion by molar mass, not a printed value.

Key:
[1] = Inhibition of bacterial IMP-1 using nitrocefin as substrate preincubated for 15 mins followed by susbtrate addition and measured after 10 mins by spectrophotometric method; set-up: species or system Bacteria
[2] = Inhibition of bacterial SHV-5 using cefotaxime as substrate preincubated for 15 mins followed by susbtrate addition and measured after 10 mins by spectrophotometric method; set-up: species or system Bacteria
Pseudomonas aeruginosa [3] = test: Inhibition of KPC-2/PDC-42 in Pseudomonas aeruginosa CDC-0356 assessed as cefepime antibacterial activity at 8 ug/ml after 16 to 20 hrs by CLSI-based microbroth dilution method (Rvb > […] ug/ml)
Acinetobacter baumannii = test: Inhibition of VIM-1/VIM-2/VIM-4/NDM-1 in Acinetobacter baumannii assessed as cefepime antibacterial activity at 4 ug/ml after 16 to 20 hrs by CLSI-based microbroth dilution method
Summary of the method: (§1)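 Panel of 14 clinical isolates expressing class B VIM- or NDM-type MBLs: E. coli (4), E. cloacae (2), K. pneumoniae (4), P. aeruginosa (1), A. baumannii (3).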

Klebsiella pneumoniae [4] = test: Inhibition of VIM-1/VIM-2/VIM-4/NDM-1 in Klebsiella pneumoniae assessed as cefepime antibacterial activity at 4 ug/ml after 16 to 20 hrs by CLSI-based microbroth dilution method
Enterobacter cloacae [5] = test: Inhibition of VIM-1/VIM-2/VIM-4/NDM-1 in Enterobacter cloacae assessed as cefepime antibacterial activity at 4 ug/ml after 16 to 20 hrs by CLSI-based microbroth dilution method; summary of the method: as §1
Klebsiella pneumoniae [6] = test: Inhibition of TEM/CTX-M/SHV in Klebsiella pneumoniae 9032 assessed as cefepime antibacterial activity at 4 ug/ml after 16 to 20 hrs by CLSI-based microbroth dilution method (reference value: […] ug/ml)
[7] = Inhibition of bacterial NDM-1 using cefepime as substrate preincubated for 15 mins followed by susbtrate addition and measured after 10 mins by spectrophotometric method; set-up: species or system Bacteria
Escherichia coli [8] = test: Inhibition of NDM in Escherichia coli CDC-0452 assessed as meropenem antibacterial activity at 4 ug/ml after 16 to 20 hrs by CLSI-based microbroth dilution method (reference value: […] ug/ml)
[9] = system: Klebsiella pneumoniae ATCC BAA-1705; test: Inhibition of KPC-2 in Klebsiella pneumoniae ATCC BAA 1705 assessed as meropenem antibacterial activity at 4 ug/ml after 16 to 20 hrs by CLSI-based microbroth dilution method (reference value: […] ug/ml)
[10] = Inhibition of bacterial CMY-2 using nitrocefin as substrate preincubated for 15 mins followed by susbtrate addition and measured after 10 mins by spectrophotometric method; set-up: species or system Bacteria
Escherichia coli [11] = test: Inhibition of NDM-1/CMY-6/OXA-1 in Escherichia coli CDC-0055 assessed as meropenem antibacterial activity at 4 ug/ml after 16 to 20 hrs by CLSI-based microbroth dilution method (reference value: […] ug/ml)
Enterobacter cloacae [12] = test: Inhibition of TEM/CTX-M/SHV/Cephalosporinase in Enterobacter cloacae CH23 assessed as cefepime antibacterial activity at 4 ug/ml after 16 to 20 hrs by CLSI-based microbroth dilution method (Rvb > […] ug/ml)
[13] = Inhibition of bacterial CTX-M-15 using cefotaxime as substrate preincubated for 15 mins followed by susbtrate addition and measured after 10 mins by spectrophotometric method; set-up: species or system Bacteria
Escherichia coli [14] = test: Inhibition of NDM-1/CMY-6/OXA-1 in Escherichia coli CDC-0055 assessed as piperacillin antibacterial activity at 16 ug/ml after 16 to 20 hrs by CLSI-based microbroth dilution method
Summary of the method: (§2)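 MDR β-lactamase-producing Gram-negative clinical isolates. […] MIC was reported as the inhibitor concentration that restores the partner's antibacterial activity.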

Escherichia coli [15] = test: Inhibition of NDM-1/CMY-6/OXA-1 in Escherichia coli CDC-0055 assessed as cefepime antibacterial activity at 8 ug/ml after 16 to 20 hrs by CLSI-based microbroth dilution method; summary of the method: as §2
Pseudomonas aeruginosa [16] = test: Inhibition of KPC-2/PDC-42 in Pseudomonas aeruginosa CDC-0356 assessed as piperacillin antibacterial activity at 16 ug/ml after 16 to 20 hrs by CLSI-based microbroth dilution method (Rvb > […] ug/ml)
[17] = Inhibition of bacterial KPC-2 using imipenem as substrate preincubated for 15 mins followed by susbtrate addition and measured after 10 mins by spectrophotometric method; set-up: species or system Bacteria
Pseudomonas aeruginosa [18] = test: Inhibition of VIM in Pseudomonas aeruginosa CDC-0457 assessed as meropenem antibacterial activity at 4 ug/ml after 16 to 20 hrs by CLSI-based microbroth dilution method
Escherichia coli [19] = test: Inhibition of TEM/CTX-M/SHV/Cephalosporinase in Escherichia coli EC1552 assessed as cefepime antibacterial activity at 4 ug/ml after 16 to 20 hrs by CLSI-based microbroth dilution method (reference value: […] ug/ml)
Pseudomonas aeruginosa [20] = test: Inhibition of KPC-2/PDC-42 in Pseudomonas aeruginosa CDC-0356 assessed as meropenem antibacterial activity at 4 ug/ml after 16 to 20 hrs by CLSI-based microbroth dilution method (reference value: […] ug/ml)
Pseudomonas aeruginosa [21] = test: Inhibition of VIM in Pseudomonas aeruginosa CDC-0457 assessed as cefepime antibacterial activity at 8 ug/ml after 16 to 20 hrs by CLSI-based microbroth dilution method
Escherichia coli [22] = test: Inhibition of VIM-1/VIM-2/VIM-4/NDM-1 in Escherichia coli assessed as cefepime antibacterial activity at 4 ug/ml after 16 to 20 hrs by CLSI-based microbroth dilution method; summary of the method: as §1
Escherichia coli [23] = test: Inhibition of NDM in Escherichia coli CDC-0452 assessed as piperacillin antibacterial activity at 16 ug/ml after 16 to 20 hrs by CLSI-based microbroth dilution method (Rvb > […] ug/ml)
Pseudomonas aeruginosa [24] = test: Inhibition of VIM-1/VIM-2/VIM-4/NDM-1 in Pseudomonas aeruginosa assessed as cefepime antibacterial activity at 4 ug/ml after 16 to 20 hrs by CLSI-based microbroth dilution method; summary of the method: as §1
[25] = Inhibition of bacterial OXA-48 using nitrocefin as substrate preincubated for 15 mins followed by susbtrate addition and measured after 10 mins by spectrophotometric method; set-up: species or system Bacteria
[26] = Inhibition of bacterial VIM-2 using nitrocefin as substrate preincubated for 15 mins followed by susbtrate addition and measured after 10 mins by spectrophotometric method; set-up: species or system Bacteria
Summary of the method: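 Purified β-lactamase inhibition. IC50 values are the average of duplicates unless otherwise indicated.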

## C[C@]1(Cn2ccnn2)[C@H](C(=O)O)N2C(=O)C[C@H]2S1(=O)=O [TAZOBACTAM]
[1]
  pIC50: < 4.00
[2]
  pIC50: 7.82
Pseudomonas aeruginosa [3]
  MIC: > 16 µg/mL
Acinetobacter baumannii
  MIC50: > 32 µg/mL
  MIC90: > 32 µg/mL
Klebsiella pneumoniae [4]
  MIC50: > 32 µg/mL
  MIC90: > 32 µg/mL
Enterobacter cloacae [5]
  MIC50: > 32 µg/mL
  MIC90: > 32 µg/mL
Klebsiella pneumoniae [6]
  MIC: 4 µg/mL (≈ 13.3 µM)
[7]
  pIC50: < 4.00
Escherichia coli [8]
  MIC: > 16 µg/mL
[9]
  MIC: 8 µg/mL (≈ 26.6 µM)
[10]
  pIC50: 6.39
Escherichia coli [11]
  MIC: > 16 µg/mL
Enterobacter cloacae [12]
  MIC: > 16 µg/mL
[13]
  pIC50: 9.00
Escherichia coli [14]
  MIC: > 16 µg/mL
Escherichia coli [15]
  MIC: > 16 µg/mL
Pseudomonas aeruginosa [16]
  MIC: > 16 µg/mL
[17]
  pIC50: 5.77
Pseudomonas aeruginosa [18]
  MIC: > 16 µg/mL
Escherichia coli [19]
  MIC: 4 µg/mL (≈ 13.3 µM)
Pseudomonas aeruginosa [20]
  MIC: > 16 µg/mL
Pseudomonas aeruginosa [21]
  MIC: > 16 µg/mL
Escherichia coli [22]
  MIC50: > 32 µg/mL
  MIC90: > 32 µg/mL
Escherichia coli [23]
  MIC: > 16 µg/mL
Pseudomonas aeruginosa [24]
  MIC50: > 32 µg/mL
  MIC90: > 32 µg/mL
[25]
  pIC50: 6.26
[26]
  pIC50: < 4.00
